Test results from ChEMBL document CHEMBL4152279, “Synthesis, cytotoxic evaluation and target identification of thieno[2,3-d]pyrimidine derivatives with a dithiocarbamate side chain at C2 position” (Eur J Med Chem, 2018).
pIC50: −log10 of the molar value. Active and inactive are the calls of the source. The rule behind the calls is not given here.

Assays:
[1] = system: HT-29; assay: Cytotoxicity against human HT-29 cells at 30 uM by MTS assay; type: functional, cell-based
[2] = system: MDA-MB-231; assay: Cytotoxicity against human MDA-MB-231 cells at 30 uM by MTS assay; type: functional, cell-based
[3] = system: A549; assay: Cytotoxicity against human A549 cells by MTS assay; type: functional, cell-based
How it was run: (§1)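 MTS read-out (CellTiter 96 AQueous One) of proliferation in A549 or HCT-116 cells grown in DMEM with 10% FBS at 37 °C, 5% CO2. Taxol-resistant A549 cells were exposed for 72 h. Compounds were screened at 30 μM versus vehicle, with ≥50% inhibition counted active. Actives were then tested over a concentration range for IC50. Triplicate wells, three independent experiments, mean ± SD.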

[4] = system: HCT-116; assay: Cytotoxicity against human HCT116 cells at 30 uM by MTS assay relative to control; type: functional; how it was run: as §1
[5] = system: MCF7; assay: Cytotoxicity against human MCF7 cells at 30 uM by MTS assay; type: functional, cell-based
[6] = system: HCT-116; assay: Cytotoxicity against human HCT116 cells by MTS assay; type: functional, cell-based; how it was run: as §1
[7] = system: HeLa; assay: Cytotoxicity against human HeLa cells at 30 uM by MTS assay; type: functional, cell-based
[8] = system: A549; assay: Cytotoxicity against human A549 cells at 30 uM by MTS assay relative to control; type: functional; how it was run: as §1
[9] = species: Sus scrofa; assay: Binding affinity to porcine tubulin after overnight incubation by streptavidin pull down assay
How it was run: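 Purified porcine neuronal tubulin incubated with biotin, biotinylated probe or control probe in NETN buffer at 4 °C. Streptavidin Dynabeads 1 h at 4 °C, six washes, then SDS-PAGE and α-tubulin immunoblot.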

[10] = system: A549; assay: Binding affinity to tubulin alpha in human A549 cells immunoblot based based pull down assay; type: cell-based
How it was run: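 A549 lysate in NETN buffer incubated with biotin, biotinylated probe or control probe at 4 °C, then streptavidin Dynabeads 1 h at 4 °C. Beads washed six times, bound proteins run on SDS-PAGE and immunoblotted for α-tubulin.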

Structure (SMILES) | Activity [1] | Activity [2] | pIC50 [3] | Activity [4] | Activity [5] | pIC50 [6] | Activity [7] | Activity [8] | Activity [9] | Activity [10]
Cc1cc2c(=O)[nH]c(CSC(=S)NCc3ccc(F)cc3)nc2s1 | inactive | inactive | 4.72 | >=50% | inactive | 4.54 | inactive | >=50% |  | 
COc1ccccc1CNC(=S)SCc1nc2sc(C)cc2c(=O)[nH]1 | inactive | inactive | 5.15 | >=50% | inactive | 4.74 | inactive | >=50% |  | 
COc1cc(CNC(=S)SCc2nc3sc(C)cc3c(=O)[nH]2)cc(OC)c1OC | inactive | inactive | 5.10 | >=50% | inactive | 4.83 | inactive | >=50% |  | 
Cc1cc2c(=O)[nH]c(CNC(=S)SCc3ccc(F)cc3)nc2s1 | inactive | inactive |  | inactive | inactive |  | inactive | inactive |  | 
Cc1cc2c(=O)[nH]c(CSC(=S)NCc3ccc4c(c3)OCO4)nc2s1 | inactive | inactive | 4.85 | >=50% | inactive | 4.61 | inactive | >=50% |  | 
Cc1cc2c(=O)[nH]c(CSC(=S)NCc3ccccc3F)nc2s1 | inactive | inactive | < 4.52 | >=50% | inactive | 4.53 | inactive | >=50% |  | 
Cc1cc2c(=O)[nH]c(CSC(=S)NCc3ccc(F)cc3F)nc2s1 | inactive | inactive | 4.79 | >=50% | inactive | < 4.52 | inactive | >=50% |  | 
Cc1cc2c(=O)[nH]c(CSC(=S)NCc3ccc(Cl)cc3Cl)nc2s1 | inactive | inactive | 4.53 | >=50% | inactive | < 4.52 | inactive | >=50% |  | 
Cc1ccc(CSC(=S)NCc2nc3sc(C)cc3c(=O)[nH]2)cc1 | inactive | inactive |  | inactive | inactive |  | inactive | inactive |  | 
Cc1cc2c(=O)[nH]c(CNC(=S)SCc3ccc(F)cc3F)nc2s1 | inactive | inactive |  | inactive | inactive |  | inactive | inactive |  | 
Cc1cc2c(=O)[nH]c(CSC(=S)NCc3ccccc3)nc2s1 | inactive | inactive | 4.53 | >=50% | inactive | < 4.52 | inactive | >=50% |  | 
Cc1cc2c(=O)[nH]c(CSC(=S)NCc3cccnc3)nc2s1 | inactive | inactive | 5.24 | >=50% | inactive | 5.03 | inactive | >=50% |  | 
Cc1cc2c(=O)[nH]c(CNC(=S)SCc3ccc(Cl)cc3)nc2s1 | inactive | inactive |  | inactive | inactive |  | inactive | inactive |  | 
COc1ccc(CNC(=S)SCc2nc3sc(C)cc3c(=O)[nH]2)c(OC)c1 | inactive | inactive | < 4.52 | >=50% | inactive | < 4.52 | inactive | >=50% |  | 
Cc1cc2c(=O)[nH]c(CNC(=S)SCc3ccc(Br)cc3)nc2s1 | inactive | inactive |  | inactive | inactive |  | inactive | inactive |  | 
Cc1cc2c(=O)[nH]c(CSC(=S)NCc3cccs3)nc2s1 | inactive | inactive | 4.64 | >=50% | inactive | 4.56 | inactive | >=50% |  | 

Structure (SMILES) | Activity [1] | Activity [2] | pIC50 [3] | Activity [4] | Activity [5] | pIC50 [6] | Activity [7] | Activity [8] | Activity [9] | Activity [10]
Cc1ccc(CNC(=S)SCc2nc3sc(C)cc3c(=O)[nH]2)cc1 | inactive | inactive | 4.58 | >=50% | inactive | 4.55 | inactive | >=50% |  | 
CCOC(=O)c1ccc(CSC(=S)NCc2nc3sc(C)cc3c(=O)[nH]2)cc1 | inactive | inactive |  | inactive | inactive |  | inactive | inactive |  | 
Cc1cc2c(=O)[nH]c(CSC(=S)NCc3ccc(Cl)cc3)nc2s1 | inactive | inactive | 4.95 | >=50% | inactive | 4.60 | inactive | >=50% |  | 
COc1cccc(CSC(=S)NCc2nc3sc(C)cc3c(=O)[nH]2)c1 | inactive | inactive |  | inactive | inactive |  | inactive | inactive |  | 
Cc1cc2c(=O)[nH]c(CNC(=S)SCc3ccc([N+](=O)[O-])cc3)nc2s1 | inactive | inactive |  | inactive | inactive |  | inactive | inactive |  | 
Cc1cc2c(=O)[nH]c(CN(CCCNC(=O)CCCC[C@@H]3SC[C@@H]4NC(=O)N[C@@H]43)Cc3ccc(C#N)cc3)nc2s1 |  |  |  |  |  |  |  |  | inactive | inactive
Cc1cc2c(=O)[nH]c(CSC(=S)NCc3ccc(Br)cc3)nc2s1 | inactive | inactive | 4.66 | >=50% | inactive | 4.54 | inactive | >=50% |  | 
COc1ccc(CSC(=S)NCc2nc3sc(C)cc3c(=O)[nH]2)cc1 | inactive | inactive |  | inactive | inactive |  | inactive | inactive |  | 
Cc1cc2c(=O)[nH]c(CNC(=S)SCc3ccccc3)nc2s1 | inactive | inactive |  | inactive | inactive |  | inactive | inactive |  | 
COc1ccc(CNC(=S)SCc2nc3sc(C)cc3c(=O)[nH]2)cc1 | inactive | inactive | 4.54 | >=50% | inactive | 4.61 | inactive | >=50% |  | 
Cc1cc2c(=O)[nH]c(CSC(=S)NCc3ccco3)nc2s1 | inactive | inactive | < 4.52 | >=50% | inactive | 4.53 | inactive | >=50% |  | 
Cc1cc2c(=O)[nH]c(CNC(=S)SCc3ccc(C#N)cc3)nc2s1 | inactive | inactive |  | inactive | inactive |  | inactive | inactive |  | 
Cc1cc2c(=O)[nH]c(CSC(=S)NCc3ccncc3)nc2s1 | inactive | inactive | 5.13 | >=50% | inactive | 4.85 | inactive | >=50% |  | 
O=C(O)CCCC[C@@H]1SC[C@@H]2NC(=O)N[C@@H]21 |  |  |  |  |  |  |  |  | inactive | inactive
COc1ccccc1CSC(=S)NCc1nc2sc(C)cc2c(=O)[nH]1 | inactive | inactive |  | inactive | inactive |  | inactive | inactive |  | 
Cc1cc2c(=O)[nH]c(CSC(=S)NCc3ccc([N+](=O)[O-])cc3)nc2s1 | inactive | inactive | 4.91 | >=50% | inactive | 4.69 | inactive | >=50% |  | 
